Experimental data from ChEMBL document CHEMBL2176966, “Discovery of 6,7-dihydro-5H-pyrrolo[2,3-a]pyrimidines as orally available G protein-coupled receptor 119 agonists” (J Med Chem, 2012).
pEC50, pIC50: −log10 of the molar value. Values after ≈ are worked out from the molar mass of the structure shown. Active and inactive are the calls of the source. The rule behind the calls is not given here.

How the values were obtained:
[1] = Equilibrium solubility of the compound in fasted simulated intestinal fluid; assay type: physicochemical
Rattus norvegicus [2] = species: Rattus norvegicus; assay: Potentiation of 3 mM of glucose-induced insulin secretion in rat islet at 0.3 uM
Rattus norvegicus [3] = assay: Antihyperglycemic activity in Sprague-Dawley rat assessed as reduction of acetaminophen AUC (0 to 2 hrs) at 10 mg/kg, po relative to control; assay type: functional; set-up: scale not given: the % may be the effect or the level left
Outline: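 Male Sprague-Dawley rats, fasted overnight, dosed orally at 10 mL/kg in 0.5% HPMC/0.1% Tween80 (vehicle or compound) at −120 min. Pramlintide (15 μg) was given to a positive-control cohort at −15 min. Baseline plasma was taken at time 0, then acetaminophen (65 mg) by gavage. The plasma acetaminophen concentration–time profile was followed for 3 h; AUC 0–2 h was compared with vehicle.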

[4] = Half life in mouse at 30 mg/kg; assay type: ADME, organism-based; set-up: dose 30 mg/kg; conditions: in vivo
Mus musculus [5] = assay: Increase in PYY level in GPR119 knockout mouse at 30 mg/kg, po after 60 mins; assay type: functional, organism-based; set-up: dose 30 mg/kg
Outline: (§1)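 Wild-type and GPR119 knockout mice, fasted overnight, were dosed by oral gavage (30 mg/kg, 10 mL/kg, 0.5% HPMC/0.1% Tween80 vehicle). Plasma was obtained from cardiac blood at 60 min in chilled K2-EDTA containing DPP-4 inhibitor and aprotinin, then stored at −80 °C. Hormone levels were compared with vehicle; n = 8–10.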

[6] = Induction of GLP1 secretion in mouse GLUTag cells after 2 hrs; assay type: functional, cell-based
Outline: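 GLUTag cells were grown to 80% confluence on Matrigel-coated plates in DMEM with 2 mM L-glutamine and 10% FBS. They were preincubated 30 min in Krebs-Ringer buffer (10 mM D-glucose, 0.1% BSA, DPP-IV inhibitor). Compound was then added at varying concentrations in the same buffer for 2 h at 37 °C, 5% CO2. Cleared supernatant was assayed for amidated (active) GLP-1 by sandwich electrochemiluminescence immunoassay.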

[7] = Half life in rat at 30 mg/kg; assay type: ADME, organism-based; set-up: dose 30 mg/kg; conditions: in vivo
[8] = Clearance in rat at 30 mg/kg; assay type: ADME, organism-based; set-up: dose 30 mg/kg; conditions: in vivo
[9] = Cmax in mouse at 30 mg/kg; assay type: ADME, organism-based; set-up: dose 30 mg/kg; conditions: in vivo
Cytochrome P450 2C9 = Cytochrome P450 2C9 (Homo sapiens, UniProt P11712); assay: Inhibition of CYP2C9; assay type: ADME
Chain of Cytochrome P450 2C9 (P11712 whole entry): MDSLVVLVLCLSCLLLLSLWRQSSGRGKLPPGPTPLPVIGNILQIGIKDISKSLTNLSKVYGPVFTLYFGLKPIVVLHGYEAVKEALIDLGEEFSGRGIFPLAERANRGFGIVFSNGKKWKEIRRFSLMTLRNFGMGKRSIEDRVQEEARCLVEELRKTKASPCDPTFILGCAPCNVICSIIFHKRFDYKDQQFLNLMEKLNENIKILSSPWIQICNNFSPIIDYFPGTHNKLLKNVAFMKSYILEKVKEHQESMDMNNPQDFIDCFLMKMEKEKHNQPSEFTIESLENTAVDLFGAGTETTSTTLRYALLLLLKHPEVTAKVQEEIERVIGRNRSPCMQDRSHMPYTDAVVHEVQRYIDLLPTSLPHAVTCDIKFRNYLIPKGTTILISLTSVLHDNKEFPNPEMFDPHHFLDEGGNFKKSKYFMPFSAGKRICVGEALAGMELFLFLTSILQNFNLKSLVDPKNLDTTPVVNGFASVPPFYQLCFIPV

Rattus norvegicus [10] = species: Rattus norvegicus; assay: Potentiation of 12 mM of glucose-induced insulin secretion in rat islet at 0.3 uM
Mus musculus [11] = assay: Increase in glucagon level in GPR119 transgenic wild type mouse at 30 mg/kg, po after 60 mins relative to control; assay type: functional; outline: as §1
Mus musculus [12] = assay: Increase in GIP level in GPR119 transgenic wild type mouse at 30 mg/kg, po after 60 mins by ELISA relative to control; assay type: functional
Outline: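 Overnight-fasted wild-type or GPR119 knockout mice were given vehicle (0.5% HPMC/0.1% Tween80) or 30 mg/kg orally at 10 mL/kg. Cardiac blood was drawn 60 min post-dose under isoflurane into chilled K2-EDTA with DPP-4 inhibitor and aprotinin (250 KIU/mL). Plasma was prepared at 4 °C and held at −80 °C. Total GIP was measured by ELISA; n = 10.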

Rattus norvegicus [13] = assay: Increase of C-peptide level in Wistar rat at 10 mg/kg, po up to 5 mins; assay type: functional, organism-based; set-up: dose 10 mg/kg
Outline: (§2)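 Male Wistar rats (300–350 g) with jugular and femoral vein catheters, one week post-surgery, fasted overnight. Randomized to vehicle (n = 19) or oral compound (n = 8). About 90 min after gavage, a hyperglycemic clamp was started: a glucose bolus into the femoral vein, then variable-rate infusion holding glucose at 190–210 mg/dL. Serum C-peptide was measured by RIA, first phase 0–5 min and second phase 10–90 min.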

Mus musculus [14] = assay: Increase in GLP-1 level in GPR119 knockout mouse at 30 mg/kg, po after 60 mins by electrochemiluminescence assay; assay type: functional, organism-based; set-up: dose 30 mg/kg
Outline: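 Wild-type and GPR119 knockout mice, fasted overnight, received vehicle (0.5% HPMC/0.1% Tween80) or 30 mg/kg by oral gavage at 10 mL/kg. At 60 min, blood was taken by cardiac puncture under isoflurane into chilled K2-EDTA tubes with DPP-4 inhibitor and aprotinin (250 KIU/mL). Plasma was spun at 4 °C and stored at −80 °C. Total GLP-1 was measured by electrochemiluminescence immunoassay; n = 10.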

Mus musculus [15] = assay: Dose normalized AUC (0 to 24 hrs) in mouse at 30 mg/kg; assay type: ADME, organism-based; set-up: dose 30 mg/kg; conditions: in vivo
Rattus norvegicus [16] = assay: Dose normalized AUC (0 to 24 hrs) in rat at 30 mg/kg; assay type: ADME, organism-based; set-up: dose 30 mg/kg; conditions: in vivo
[17] = Oral bioavailability in rat at 30 mg/kg; assay type: ADME, organism-based; conditions: in vivo
[18] = Ratio of drug level brain to plasma in rat at 30 mg/kg; assay type: ADME, organism-based; set-up: dose 30 mg/kg; conditions: read-out: BPR
Mus musculus [19] = assay: Increase in glucagon level in GPR119 knockout mouse at 30 mg/kg, po after 60 mins; assay type: functional, organism-based; set-up: dose 30 mg/kg; outline: as §1
[20] = Oral bioavailability in mouse at 30 mg/kg; assay type: ADME, organism-based; conditions: in vivo
MAO-B = molecular target: T1, MAO-B (Homo sapiens, UniProt P27338); assay: Inhibition of MAO-B at 10 uM
T1 sequence (P27338 whole entry): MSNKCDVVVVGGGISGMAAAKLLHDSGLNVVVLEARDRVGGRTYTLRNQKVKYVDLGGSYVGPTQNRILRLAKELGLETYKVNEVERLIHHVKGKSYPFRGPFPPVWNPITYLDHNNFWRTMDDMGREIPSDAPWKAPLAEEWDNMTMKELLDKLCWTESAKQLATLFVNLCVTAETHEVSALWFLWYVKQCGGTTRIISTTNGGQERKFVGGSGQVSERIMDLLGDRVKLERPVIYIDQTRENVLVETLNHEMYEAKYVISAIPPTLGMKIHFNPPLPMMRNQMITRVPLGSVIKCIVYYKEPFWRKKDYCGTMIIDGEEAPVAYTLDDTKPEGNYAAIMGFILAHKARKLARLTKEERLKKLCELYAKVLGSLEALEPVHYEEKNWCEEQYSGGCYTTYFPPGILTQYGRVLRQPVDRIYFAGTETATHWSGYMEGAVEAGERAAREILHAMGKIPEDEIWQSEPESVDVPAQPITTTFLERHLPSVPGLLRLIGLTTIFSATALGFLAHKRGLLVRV
Outline: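 Compound was tested at 10 μM in a panel of 68 receptors, ion channels and enzymes. Percent inhibition or stimulation was recorded.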

PCC = assay: Induction of GLP1 secretion in C57BL/6 mouse PCC cells at 0.1 to 1 uM after 24 hrs; assay type: functional, cell-based
Outline: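 Primary colonic crypts were isolated from mouse colon by three 15 min, 37 °C digests with collagenase II, dispase I, DNase I and hyaluronidase, then pooled and washed. Crypts were seeded on Matrigel-coated plates in high-glucose DMEM with 10% FBS and allowed to attach for 24 h. GLP-1 secretion was then assayed as for GLUTag cells (2 h KRB exposure, electrochemiluminescent active GLP-1 immunoassay).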

Rattus norvegicus [21] = assay: Increase of C-peptide level in Wistar rat at 10 mg/kg, po after 10 to 90 mins; assay type: functional, organism-based; set-up: dose 10 mg/kg; outline: as §2
Mus musculus [22] = assay: Increase in PYY level in GPR119 transgenic wild type mouse at 30 mg/kg, po after 60 mins relative to control; assay type: functional; outline: as §1

With CC(C)OC(=O)N1CCC(Oc2ncnc3c2CCN3c2ccc(S(C)(=O)=O)cc2F)CC1 as the molecule, how does the solubility thermodynamic [1] read?
Its solubility thermodynamic is 4 µg/mL (≈ 8.36 µM).

What about the Activity (Rattus norvegicus [2]) of the same molecule?
The Activity was “inactive”.

What about the Activity (Rattus norvegicus [3]) of the same molecule?
Its Activity is 27%.

And the half-life [4]?
The half-life was 2.8 h.

What about the Activity (Mus musculus [5]) of the same molecule?
Its Activity is “inactive”.

What about the pEC50 [6] of the same molecule?
Its pEC50 is 7.70.

What about the half-life [7] of the same molecule?
Its half-life is 8.7 h.

And the clearance [8]?
Its clearance is 8.4 mL/min/kg.

And the Cmax [9]?
The Cmax was 8.4 µM.

What about the pIC50 (Cytochrome P450 2C9) of the same molecule?
The pIC50 was 5.52.

And the Activity (Rattus norvegicus [10])?
Its Activity is “Active”.

And the “fold change (FC)” value (Mus musculus [11])?
Its value is 2.

What about the “fold change (FC)” value (Mus musculus [12]) of the same molecule?
The value was 2.

And the Activity (Rattus norvegicus [13])?
Its Activity is “Active”.

And the Activity (Mus musculus [14])?
Its Activity is “inactive”.

And the AUC/dose (Mus musculus [15])?
Its AUC/dose is 1.7 µg·h/mL.

And the AUC/dose (Rattus norvegicus [16])?
Its AUC/dose is 2.04 µg·h/mL.

What about the bioavailability [17] of the same molecule?
Its bioavailability is 66%.

And the Kp [18]?
Its Kp is 0.7.

What about the Activity (Mus musculus [19]) of the same molecule?
Its Activity is “inactive”.

What about the bioavailability [20] of the same molecule?
Its bioavailability is 40%.

And the inhibition at 10 µM (MAO-B)?
Its inhibition at 10 µM is 54%.

And the Activity (PCC)?
Its Activity is “Active”.

What about the Activity (Rattus norvegicus [21]) of the same molecule?
The Activity was “Active”.

And the “fold change (FC)” value (Mus musculus [22])?
Its value is 3.
